# Assay results published in ChEMBL document CHEMBL5674881, “The therapeutic properties of resminostat for hepatocellular carcinoma” (2018).
# Active and inactive are the calls of the source. The calls are words filed in the database; no cut-off is given here.
# Assays:
# [1] = test system: Hep 3B2; experiment: Anti-proliferative activity against human Hep3B cells assessed as increase in cleaved Caspase 9 level at 80 nM incubated for 24 hrs in presence of SGBS CM by Tetraplex-Assay Kit analysis; assay type: functional, cell-based
# Procedure, shortened: (§1)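 Hep3B seeded at 20000 cells/well overnight, then treated with 30% differentiated SGBS conditioned medium with or without resminostat 80 nM for 24 h. Tetraplex caspase substrate buffer added during treatment for real-time cleavage read-out: Caspase 3/7 at Ex 535/Em 620 nm, Caspase 8 at Ex 490/Em 525 nm, Caspase 9 at Ex 370/Em 450 nm. Compared with controls or between treatments; n = 3.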
# [2] = test system: Hep 3B2; experiment: Anti-proliferative activity against human Hep3B cells assessed as increase in p21 mRNA expression at 80 nM incubated for 24 hrs in presence of SGBS CM by qRT-PCR analysis; assay type: functional, cell-based
# [3] = test system: Hep 3B2; experiment: Anti-proliferative activity against human Hep3B cells assessed as reduction in cell viability at 80 nM incubated for 24 hrs in presence of cisplatin by Fluoro Fire-Blue ProViaTox assay relative to control; assay type: functional, cell-based
# [4] = test system: Hep 3B2; experiment: Upregulation of BIM expression in human Hep3B cells at 80 nM incubated for 24 hrs by qRT-PCR analysis; assay type: functional, cell-based
# Procedure, shortened: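 RNA levels of BCL-2, BIM, BAX and BAD measured in Hep3B cells after 24 h with 80 nM drug. Triplicates, three independent experiments, t-test.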
# [5] = test system: Hep 3B2; experiment: Anti-proliferative activity against human Hep3B cells assessed as reduction in cell viability at 80 nM measured after 24 hrs in presence of 17-AAG under SGBS CM treatment by Fluoro Fire-Blue ProViaTox assay relative to control
# [6] = test system: Hep 3B2; experiment: Downregulation of STAT3 mRNA expression in human Hep3B cells at 80 nM incubated for 24 hrs in presence of 17-AAG by qRT-PCR analysis; assay type: functional, cell-based
# Procedure, shortened: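 Hep3B cells given 80 nM drug, 17-AAG (50 nM) or both for 24 h. STAT3 and a gene panel (BCL-2, HSP90, ZFP64) measured at RNA level. Triplicates, three independent experiments, mean ± SD.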
# [7] = test system: Hep 3B2; experiment: Downregulation of HDAC1 expression in human Hep3B cells at 80 nM incubated for 24 hrs in presence of 17-AAG by qRT-PCR analysis; assay type: functional, cell-based
# [8] = test system: Hep 3B2; experiment: Anti-proliferative activity against human Hep3B cells assessed as decrease in Cyclin D1 expression at 80 nM incubated for 24 hrs in presence of SGBS CM by qRT-PCR analysis; assay type: functional, cell-based
# [9] = test system: Huh-7; experiment: Anti-proliferative activity against human Huh-7 cells assessed as reduced cell proliferation at 80 nM incubated for 24 hrs by Fluoro Fire-Blue ProViaTox assay; assay type: functional, cell-based
# [10] = test system: Hep 3B2; experiment: Effect on human Hep3B cells assessed as reduction of HDAC global activity at 80 nM incubated for 24 hrs in presence of SGBS CM by FluoroFire HDAC Activity Assay Kit relative to control; assay type: functional; parameters: scale not given: the % may be the effect or the level left
# Procedure, shortened: (§2)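 Hep3B cells treated 24 h with 80 nM drug, alone or with 30% SGBS conditioned medium. Lysates made with lysis reagent (15 min, room temperature, shaking), spun, and supernatant used. Preincubated 20 min at 37°C, then Emerald substrate added for 1 h at 37°C. Fluorescence read at Ex 490/Em 525 nm. HeLa nuclear extract as positive control, HeLa extract with trichostatin A as negative control (n = 3).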
# [11] = test system: Hep 3B2; experiment: Downregulation of HDAC expression in human Hep3B cells at 80 nM incubated for 24 hrs in presence of 17-AAG by qRT-PCR analysis; assay type: functional, cell-based
# [12] = test system: Hep 3B2; experiment: Anti-proliferative activity against human Hep3B cells assessed as reduction in cell viability at 80 nM for 24 hrs in presence of GSK343 by Fluoro Fire-Blue ProViaTox assay relative to control; assay type: functional
# [13] = test system: Hep 3B2; experiment: Downregulation of BCL2 mRNA expression in human Hep3B cells at 80 nM incubated for 24 hrs in presence of 17-AAG by qRT-PCR analysis; assay type: functional, cell-based
# [14] = test system: Hep 3B2; experiment: Anti-proliferative activity against human Hep3B cells assessed as increase in Caspase 7 expression at 80 nM incubated for 24 hrs by qRT-PCR analysis; assay type: functional, cell-based
# [15] = test system: Hep 3B2; experiment: Anti-proliferative activity against human Hep3B cells assessed as no change in BAD expression at 80 nM incubated for 24 hrs by qRT-PCR analysis; assay type: functional, cell-based
# [16] = test system: Hep 3B2; experiment: Anti-proliferative activity against human Hep3B cells assessed as reduced cell proliferation at 80 nM for 24 hrs in presence of DZNep by Fluoro Fire-Blue ProViaTox assay relative to control; assay type: functional; parameters: scale not given: the % may be the effect or the level left
# [17] = test system: Hep 3B2; experiment: Anti-proliferative activity against human Hep3B cells assessed as increase in cleaved Caspase 3/7 level at 80 nM incubated for 24 hrs in presence of SGBS CM by Tetraplex-Assay Kit analysis; assay type: functional, cell-based; procedure, shortened: as §1
# [18] = test system: Hep 3B2; experiment: Anti-proliferative activity against human Hep3B cells assessed as reduction in Vimentin protein expression level by measuring green fluorescence at 80 nM incubated for 24 hrs in presence of SGBS CM by immunofluorescence analysis
# [19] = test system: Hep 3B2; experiment: Anti-proliferative activity against human Hep3B cells assessed as decrease in VEGF mRNA level at 80 nM incubated for 24 hrs in presence of SGBS CM by qRT-PCR analysis; assay type: functional, cell-based
# [20] = test system: Hep 3B2; experiment: Downregulation of STAT3 expression in human Hep3B cells at 80 nM incubated for 24 hrs in presence of GSK343 by qRT-PCR analysis; assay type: functional, cell-based
# Procedure, shortened: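 RNA from Hep3B cells treated 24 h with GSK343 (7 nM) alone or with 80 nM drug; EZH2 and STAT3 levels compared between the two treatments. Cells grown in EMEM with 10% FBS, 2 mM L-glutamine, 37°C, 5% CO2.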
# [21] = test system: Hep 3B2; experiment: Downregulation of BCL2 expression in human Hep3B cells at 80 nM incubated for 24 hrs by qRT-PCR analysis; assay type: functional, cell-based
# [22] = test system: Hep 3B2; experiment: Anti-proliferative activity against human Hep3B cells assessed as increase in Caspase 8 expression at 80 nM incubated for 24 hrs by qRT-PCR analysis; assay type: functional, cell-based
# [23] = test system: HepG2; experiment: Effect on human HepG2 cells assessed as reduction in HDAC1 mRNA level at 80 nM incubated for 24 hrs by qRT-PCR analysis; assay type: functional, cell-based
# Procedure, shortened: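 HepG2 (EMEM) and Huh7 (DMEM) cells, both with 10% FBS, treated with 30% differentiated-SGBS conditioned medium with or without 80 nM drug. HDAC1 RNA given as fold change versus untreated cells or between treatments (n = 3).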
# [24] = test system: Hep 3B2; experiment: Anti-proliferative activity against human Hep3B cells assessed as cell proliferation at incubated for 24 hrs by Fluoro Fire-Blue ProViaTox assay; assay type: functional, cell-based; details: dose 20-100 nM
# [25] = test system: Hep 3B2; experiment: Anti-proliferative activity against human Hep3B cells assessed as decrease in STAT3 mRNA level at 80 nM incubated for 24 hrs in presence of SGBS CM by qRT-PCR analysis; assay type: functional, cell-based
# [26] = test system: Hep 3B2; experiment: Effect on human Hep3B cells assessed as reduction of HDAC global activity at 80 nM incubated for 24 hrs by FluoroFire HDAC Activity Assay Kit relative to control; assay type: functional; parameters: scale not given: the % may be the effect or the level left; procedure, shortened: as §2
structure (smiles),measurement,setting,value
CN(C)Cc1ccc(S(=O)(=O)n2ccc(/C=C/C(=O)NO)c2)cc1 [RESMINOSTAT],Activity,[1],Active
same,Activity,[2],Active
same,Activity,[3],Active
same,Activity,[4],Active
same,Activity,[5],31.47%
same,Activity,[6],Active
same,Activity,[7],Active
same,Activity,[8],Active
same,Activity,[9],Active
same,Activity,[10],52.67%
same,Activity,[11],Active
same,Activity,[12],21.61%
same,Activity,[13],Active
same,Activity,[14],Active
same,Activity,[15],Active
same,Activity,[16],11.76%
same,Activity,[17],Active
same,Activity,[18],Active
same,Activity,[19],Active
same,Activity,[20],Active
same,Activity,[21],Active
same,Activity,[22],Active
same,Activity,[23],Active
same,Activity,[24],Dose-Dependent Effect
same,Activity,[25],Active
same,Activity,[26],62.33%
